Assay outcomes (PubChem BioAssay)
Most compounds without a hit are left out; they make up all but 1.5% or so of the library.
PDI turbidity – inhibitors of human protein disulfide isomerase; P07237; PDI insulin aggregation turbidity, A650, 90 min; inhibition, % at 10 µM; actives 0.052% (n = 350,000); AID 588391;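 active means mean inhibition across replicates of 30% or more, whatever share of single replicates reach that level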
S100A4 MyoIIA – S100A4-myosin IIA interaction inhibition; P26447; AID 652163; S100A4/TAMRA-MyoIIA peptide fluorescence polarization; actives 0.14% (n = 360,000); inhibition, % at 10.7 µM;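 active means mean inhibition of at least 70% across replicates, with every replicate also reaching that level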
Target sequence (P26447 whole entry, looked up): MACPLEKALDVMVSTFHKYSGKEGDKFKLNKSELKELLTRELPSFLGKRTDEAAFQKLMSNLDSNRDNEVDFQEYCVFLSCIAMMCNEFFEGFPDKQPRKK
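Material: S100A4 monomer protein / Buffer or medium: 50 mM HEPES pH 7.2, 10 mM CaCl2, 100 mM KCl / Times: 5 min incubation before reading / Benchmarks: neutral control DMSO, positive control TFP / Reagent: labelled myosin peptide probe, 5 nM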
SIRT5 block – inhibitors of human sirtuin-5 desuccinylase | Q9NXA8 | inhibition, % at 15 µM | Purified SirT5, succinyl-peptide AMC, trypsin-coupled fluorescence | actives 1.1% (n = 330,000); in the data active means inhibition above about 15%
Target sequence (Q9NXA8 whole entry, looked up): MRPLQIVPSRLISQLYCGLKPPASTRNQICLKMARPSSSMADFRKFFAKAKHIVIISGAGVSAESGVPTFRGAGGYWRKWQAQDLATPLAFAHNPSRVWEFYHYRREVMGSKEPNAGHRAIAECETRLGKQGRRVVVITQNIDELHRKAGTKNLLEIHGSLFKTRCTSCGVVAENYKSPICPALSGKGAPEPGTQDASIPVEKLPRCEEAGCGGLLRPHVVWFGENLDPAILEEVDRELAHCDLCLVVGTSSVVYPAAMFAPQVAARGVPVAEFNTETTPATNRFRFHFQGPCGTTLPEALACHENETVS
ERp5 block – ERp5 (human) disulfide isomerase inhibition; Q15084; ERp5 insulin aggregation, absorbance 650 nm, 90 min; inhibition, % at 9.99 µM; actives 0.05% (n = 350,000); AID 651711;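 active means mean replicate inhibition above about 25%, with every replicate also reaching it, limit read from the data, passing the limit was not always enough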
INS-1E GSIS act – GLuc luminescence reporter in INS-1E cells, primary screen for activators of glucose-dependent secretion of insulin. activation, % at 16.6 µM. actives 0.61% (n = 370,000). INS-1E GLuc reporter insulin secretion, 2-3 h;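 active means lowest replicate activation of at least 40%, so every replicate reaches that level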;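 further: 0% = median of neutral control wells and 100% = median of IBMX positive control wells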
* = called active by the depositor; / = not tested or not shown; ! = not confirmed by another sample.

SMILES	PDI turbidity	S100A4 MyoIIA	SIRT5 block	ERp5 block	INS-1E GSIS act
C[C@@H]1CN([C@@H](C)CO)C(=O)c2cc(NS(=O)(=O)c3cn(C)cn3)ccc2O[C@@H]1CN(C)C(=O)Nc1ccc(F)cc1	/	/	/	/	1.9
CCCCCCN1C[C@H](n2cc(C3CC3)nn2)[C@@H](O)C[C@@H]1c1ccc(C)cc1	6.5	8.0	1.9	4.1	274.3*
C/C(=N\Nc1ncc(Cl)cc1Cl)c1ccc2c(c1)OCO2	-1.8	0.1	25.0*	-7.0	17.5
Cc1ccc(NC(=O)c2nc(S(=O)(=O)Cc3ccccc3C)ncc2Cl)cc1C	3.4	-1.4	15.6*	3.2	-14.9
COCc1cn(CC[C@H]2CC[C@H](NC(=O)Nc3ccccc3)[C@@H](CO)O2)nn1	/	2.4	1.9	-1.4	-1.2
C[C@@H]1CN([C@H](C)CO)C(=O)c2cc(C3=CCCCC3)cnc2O[C@H]1CN(C)Cc1cccnc1	/	0.6	0.6	-2.2	17.1
C[C@@H]1O[C@@H](O[C@H]2[C@H](O)[C@@H](O)[C@H](Oc3c(-c4ccc(O)c(O)c4)oc4cc(O)cc(O)c4c3=O)O[C@@H]2CO)[C@H](O)[C@H](O)[C@H]1O	67.3*	-0.3	/	-7.2	7.9
C[C@H]1CCCCO[C@H](CN(C)C(=O)C2CCCCC2)[C@@H](C)CN([C@@H](C)CO)C(=O)c2cc(NC(=O)NC3CCCCC3)ccc2O1	3.0	-4.3	15.7*!	0.7	-21.4
C[C@H](CO)N1C[C@H](C)[C@@H](CN(C)Cc2ccncc2)Oc2c(NC(=O)NC3CCCCC3)cccc2C1=O	/	/	/	/	10.5
O=C(O)CSc1nc2ccccc2n1-c1ccccc1	-6.2	-2.3	1.6	2.0	14.3
C[C@@H]1CCCCO[C@H](CN(C)C(=O)Nc2cccc3ccccc23)[C@@H](C)CN([C@@H](C)CO)C(=O)c2cc(NC(=O)c3ccccc3)ccc2O1	/	58.7	10.0	-3.4	-15.6
COCCNC(=O)c1onc(CSc2cccc(OC)c2)c1C(=O)NCCOC	1.6	-3.6	22.0*	3.3	0.6
COc1ccc(CN(CCN2CCOCC2)C(=O)c2c(F)cccc2F)cc1OC	-0.2	3.0	17.2*	-3.0	31.1
CCOC(=O)c1nc(-c2ccccc2)oc1N(C)C	3.5	/	/	/	84.4*
CC(C)c1ccc(NC2CCCN(C(=O)CCN3CCCC3=O)C2)cc1 (stereo not drawn)	-3.9	-4.4	0.2	3.1	-5.2
Cc1noc(C)c1S(=O)(=O)Nc1ccc2c(c1)C(=O)N([C@H](C)CO)C[C@H](C)[C@@H](CN(C)C(=O)Nc1ccc(F)cc1)O2	/	/	/	/	8.9
CCc1cc2c(=O)c(-c3cnn(-c4ccccc4)c3)c(C)oc2cc1OCC(=O)Nc1ccc(F)c(F)c1	-3.9	6.5	0.7	1.4	/
CC(=O)Nc1ccc2c(c1)CC(=O)N(C)C[C@H](C)[C@@H](CN(C)C(=O)NC(C)C)O2	/	/	/	/	1.2
Cc1oc(-c2ccccc2)nc1C(=O)OCC(=O)NCc1ccccc1	-5.8	-4.3	6.5	-0.5	4.7
O=C(OCC12CC3CC(CC(C3)C1)C2)c1ccc(NCc2cc(O)ccc2O)cc1	8.7	-2.5	-2.7	-11.6	156.8*
CCOC(=O)C1(CCCc2ccccc2)CCN(C2CCN(C(C)=O)CC2)CC1	20.9	-13.6	17.6*	-2.9	-10.1
CCOc1ccc(C=NNc2ccc(S(=O)(=O)Nc3ccccc3C(=O)O)cc2[N+](=O)[O-])cc1	1.6	-0.1	20.2*	-0.3	/
Cc1cccc(C)c1NC(=O)CN(C)C(=O)c1ccccc1SCC(=O)N1CCCC1	2.7	-4.5	16.5*	8.4	-2.2
O=C(C[C@H]1CC[C@@H]2[C@H](COC[C@H](O)CN2S(=O)(=O)c2cccc(F)c2)O1)NC1CCC1	/	3.1	-5.0	0.0	16.0
NC(=O)c1sc2nc(-c3ccccc3)ccc2c1N	0.1	-1.5	-3.1	-2.6	4.8
SMILES	PDI turbidity	S100A4 MyoIIA	SIRT5 block	ERp5 block	INS-1E GSIS act
CCS(=O)(=O)N1CC2(C1)[C@@H](c1ccccc1)[C@H](CO)N2Cc1ccc(F)cc1	/	-10.2	15.7*	1.2	-5.6
CCCCCCc1cc2cc(C(=O)Nc3cccc(OC)c3)c(=O)oc2cc1O	-8.8	/	/	/	68.4*
COCCNC(=O)/C(C#N)=C/c1cc(C)n(C2CCCCC2)c1C	5.4	4.0	15.8*	3.5	-3.6
Nc1nc(N)c2cc(Sc3ccc4ccccc4c3)ccc2n1	-5.4	-2.7	-1.9	1.7	/
CO[C@@H]1CN(C)C(=O)c2cc(NS(=O)(=O)CC(F)(F)F)ccc2OC[C@@H](C)N(C)C[C@H]1C	/	105.9*	-0.2	-1.5	10.3
CCCCC#Cc1ccccc1COC[B-](F)(F)F	/	-2.1	0.4	1.7	73.0*
